Results as given in ChEMBL document CHEMBL4732028, “Structural modifications that increase gut restriction of bile acid derivatives” (RSC Med Chem, 2021).
pEC50: −log10 of the molar value. Active and inactive are the calls of the source. No cut-off for these calls is given here.

Key:
[1] = AUC in C57BL/6 mouse at 5 mg/kg, po measured up to 120 mins by LC-MS/MS analysis; type: ADME, organism-based; set-up: route oral, dose 5 mg/kg, time <=120; details: in vivo
[2] = Drug recovery in C57BL/6 mouse feces at 5 mg/kg, po measured after 24 hrs by LC-MS/MS analysis; type: ADME, organism-based; details: read-out: Drug recovery
[3] = target: T1, G-protein coupled bile acid receptor 1 (Homo sapiens, UniProt Q8TDU6); experiment: Agonist activity at recombinant human TGR5 expressed in CHO cells assessed as increase in cAMP accumulation after 30 mins by TR-FRET assay; type: functional, cell-based
T1 sequence (Q8TDU6 whole entry): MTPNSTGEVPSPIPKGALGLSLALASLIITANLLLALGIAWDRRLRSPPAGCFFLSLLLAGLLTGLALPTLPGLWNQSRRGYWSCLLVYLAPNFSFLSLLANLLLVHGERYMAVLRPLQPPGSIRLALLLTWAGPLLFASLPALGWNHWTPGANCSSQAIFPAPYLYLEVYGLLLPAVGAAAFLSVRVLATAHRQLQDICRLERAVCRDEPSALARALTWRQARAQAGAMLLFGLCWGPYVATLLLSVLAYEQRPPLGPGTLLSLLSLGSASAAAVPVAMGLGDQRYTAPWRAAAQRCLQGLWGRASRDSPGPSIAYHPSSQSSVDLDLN

Clostridioides difficile [4] = experiment: Inhibition of TCA-induced Clostridioides difficile RPRE2 spore germination at 200 uM measured once every minute for 20 mins by microplate reader analysis; type: functional
How it was run: (§1)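 Germination of C. difficile spores was induced with 2000 μM taurocholate (TCA), and test compound was added to inhibit it.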

Clostridioides difficile [5] = experiment: Inhibition of TCA-induced Clostridioides difficile RPRE2 spore germination at 50 uM measured once every minute for 20 mins by microplate reader analysis; type: functional; how it was run: as §1
[6] = Apparent permeability of the compound across apical to basolateral side in human Caco-2 cells; type: ADME, cell-based
[7] = Apparent permeability of the compound across basolateral to apical side in human Caco-2 cells; type: ADME, cell-based
[8] = target: T2, Bile acid receptor (Homo sapiens) (UniProt Q96RI1); experiment: Agonist activity at FXR (unknown origin)
T2 sequence (whole entry): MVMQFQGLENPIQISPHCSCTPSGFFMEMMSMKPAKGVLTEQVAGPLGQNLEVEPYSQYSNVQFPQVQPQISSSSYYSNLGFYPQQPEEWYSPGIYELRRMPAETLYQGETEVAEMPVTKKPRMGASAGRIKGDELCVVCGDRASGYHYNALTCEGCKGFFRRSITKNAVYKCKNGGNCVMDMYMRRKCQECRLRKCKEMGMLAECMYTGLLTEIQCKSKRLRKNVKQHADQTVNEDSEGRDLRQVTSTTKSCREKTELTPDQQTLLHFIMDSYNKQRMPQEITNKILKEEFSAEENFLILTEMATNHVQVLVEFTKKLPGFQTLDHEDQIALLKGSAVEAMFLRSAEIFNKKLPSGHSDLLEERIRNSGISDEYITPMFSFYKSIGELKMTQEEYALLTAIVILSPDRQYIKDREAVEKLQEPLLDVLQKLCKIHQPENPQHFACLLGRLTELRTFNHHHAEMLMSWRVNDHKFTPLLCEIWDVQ

[9] = target: T3, Vitamin D3 receptor (Homo sapiens) (UniProt P11473); experiment: Agonist activity at VDR (unknown origin)
T3 sequence (whole entry): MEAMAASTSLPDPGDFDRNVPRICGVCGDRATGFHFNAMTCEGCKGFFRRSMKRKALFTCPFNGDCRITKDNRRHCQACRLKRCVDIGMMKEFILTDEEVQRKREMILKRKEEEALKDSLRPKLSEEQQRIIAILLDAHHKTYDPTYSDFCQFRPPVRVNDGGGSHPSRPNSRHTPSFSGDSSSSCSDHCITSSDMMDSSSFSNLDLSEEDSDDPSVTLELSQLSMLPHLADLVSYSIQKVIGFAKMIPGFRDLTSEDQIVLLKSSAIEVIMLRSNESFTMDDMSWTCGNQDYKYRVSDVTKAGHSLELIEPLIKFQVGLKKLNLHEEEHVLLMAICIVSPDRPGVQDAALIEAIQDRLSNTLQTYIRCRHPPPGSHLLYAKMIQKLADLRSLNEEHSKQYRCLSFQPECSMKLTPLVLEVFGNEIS

HEK293 = experiment: Cytotoxicity against human HEK293 cells at 10 uM; type: cell-based; details: hek293, 10 µM

| SMILES | AUC at 2 h [1] | dose excreted at 24 h [2] | pEC50 [3] | further results |
| --- | --- | --- | --- | --- |
| CO[C@@H]1C[C@@H]2C[C@H](O)CC[C@]2(C)[C@H]2CC[C@]3(C)[C@@H]([C@H](C)CCC(=O)NC[C@H](O)[C@@H](O)[C@H](O)[C@H](O)CO)CC[C@H]3[C@H]12 | 1520 ng·h/mL | 11.7% | 7.48 | inhibition (Clostridioides difficile [4]): inactive |
| CO[C@@H]1C[C@@H]2C[C@H](O)CC[C@]2(C)[C@H]2CC[C@]3(C)[C@@H]([C@H](C)CCC(=O)N(C)C[C@H](O)[C@@H](O)[C@H](O)[C@H](O)CO)CC[C@H]3[C@H]12 | 1250 ng·h/mL | 39.7% | 7.21 | inhibition (Clostridioides difficile [4]): inactive |
| CO[C@@H]1CC[C@@]2(C)[C@@H](C1)C[C@@H](OS(=O)(=O)[O-])[C@@H]1[C@@H]2CC[C@]2(C)[C@@H]([C@H](C)CCc3nnn[n-]3)CC[C@@H]12.[Na+].[Na+] | 4840 ng·h/mL | 89.1% | – | inhibition (Clostridioides difficile [5]): Active |
| CO[C@@H]1C[C@@H]2C[C@H](O)CC[C@]2(C)[C@H]2CC[C@]3(C)[C@@H]([C@H](C)CCC(=O)O)CC[C@H]3[C@H]12 | – | – | 7.11 | – |
| CO[C@@H]1CC[C@@]2(C)[C@@H](C1)C[C@@H](O)[C@@H]1[C@@H]2CC[C@]2(C)[C@@H]([C@H](C)CCc3nn[nH]n3)CC[C@@H]12 | – | – | – | inhibition (Clostridioides difficile [5]): Active |
| CO[C@@H]1CC[C@@]2(C)[C@@H](C1)C[C@H](O)[C@@H]1[C@@H]2CC[C@]2(C)[C@@H]([C@H](C)CCC(=O)N3CCCC3)CC[C@@H]12 | 29600 ng·h/mL | 3% | – | – |
| CO[C@@H]1CC[C@@]2(C)[C@@H](C1)C[C@H](OS(=O)(=O)[O-])[C@@H]1[C@@H]2CC[C@]2(C)[C@@H]([C@H](C)CCC(=O)N3CCCC3)CC[C@@H]12.[Na+] | 14300 ng·h/mL | 29.1% | – | inhibition (Clostridioides difficile [5]): Active |
| Cc1nnc(CC[C@@H](C)[C@H]2CC[C@H]3[C@@H]4[C@H](O)C[C@@H]5C[C@H](O)CC[C@]5(C)[C@H]4CC[C@]23C)o1 | 45800 ng·h/mL | 0.5% | – | Papp A→B [6]: 2.6 ×10⁻⁶ cm/s; Papp B→A [7]: 1.5 ×10⁻⁶ cm/s |
| CO[C@@H]1CC[C@@]2(C)[C@@H](C1)C[C@@H](O)[C@@H]1[C@@H]2CC[C@]2(C)[C@@H]([C@H](C)CCc3nnn[n-]3)CC[C@@H]12.[Na+] | 37700 ng·h/mL | 7.7% | – | – |
| CO[C@@H]1C[C@@H]2C[C@H](O)CC[C@]2(C)[C@H]2CC[C@]3(C)[C@@H]([C@H](C)CCC(=O)N(CCCNC(=O)[C@H](O)[C@@H](O)[C@H](O)[C@H](O)CO)CCCNC(=O)[C@H](O)[C@@H](O)[C@H](O)[C@H](O)CO)CC[C@H]3[C@H]12 | – | – | 6.25 | – |
| CO[C@@H]1C[C@@H]2C[C@H](O)CC[C@]2(C)[C@H]2CC[C@]3(C)[C@@H]([C@H](C)CCc4nnc(C)o4)CC[C@H]3[C@H]12 | 25700 ng·h/mL | 7.1% | – | Papp A→B [6]: 0.27 ×10⁻⁶ cm/s; Papp B→A [7]: 0.12 ×10⁻⁶ cm/s; Activity [8]: inactive; Activity [9]: inactive; Activity (HEK293): Non-Toxic |
